By pIC50 is commonly meant the IC50 on a negative log10 scale, so that one unit is a factor of ten.

One experiment has as its target T1, Caspase-1 (Homo sapiens, UniProt P29466).
T1 sequence (P29466 whole entry): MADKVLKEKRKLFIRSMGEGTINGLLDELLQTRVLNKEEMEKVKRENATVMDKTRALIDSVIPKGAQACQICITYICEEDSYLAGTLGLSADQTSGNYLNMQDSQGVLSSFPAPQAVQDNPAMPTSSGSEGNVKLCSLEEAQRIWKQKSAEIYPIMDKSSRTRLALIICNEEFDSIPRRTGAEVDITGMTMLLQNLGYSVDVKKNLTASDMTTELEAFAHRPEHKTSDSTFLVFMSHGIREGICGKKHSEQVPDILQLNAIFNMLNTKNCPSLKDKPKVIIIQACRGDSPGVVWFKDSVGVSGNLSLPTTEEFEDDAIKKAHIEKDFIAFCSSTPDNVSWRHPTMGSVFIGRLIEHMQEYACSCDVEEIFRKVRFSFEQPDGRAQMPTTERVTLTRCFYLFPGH
In words: Inhibition of human recombinant caspase 1 assessed as accumulation of cleaved fluorogenic 7-amino-4-methylcoumarin after 10 mins. In a few lines:
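Ac-YVAD-AMC substrate, 10 µM final. Enzyme at 0.5 units per assay is preincubated 10 min at 37 °C with compound in DMSO, single doses 5 pM–500 µM final. Substrate is then added and reacts 10 more min. AMC is read at ex 360/em 460 nm. IC50 comes from nonlinear regression, mean ± SD of three assays.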

The target in the next experiment is T2, Caspase-7 (Homo sapiens, UniProt P55210).
T2 sequence (P55210 whole entry): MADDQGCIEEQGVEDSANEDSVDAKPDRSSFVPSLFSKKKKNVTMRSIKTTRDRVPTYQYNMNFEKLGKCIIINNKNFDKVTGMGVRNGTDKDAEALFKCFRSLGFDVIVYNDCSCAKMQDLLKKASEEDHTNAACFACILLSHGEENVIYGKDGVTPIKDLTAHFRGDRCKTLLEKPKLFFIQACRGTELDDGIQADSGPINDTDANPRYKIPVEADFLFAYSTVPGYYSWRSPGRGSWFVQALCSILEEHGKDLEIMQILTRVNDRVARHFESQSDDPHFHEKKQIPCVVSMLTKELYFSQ
Briefly: Inhibition of human recombinant caspase 7 assessed as accumulation of cleaved fluorogenic 7-amino-4-methylcoumarin after 10 mins. In a few lines: (§1)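 Ac-DEVD-AMC substrate, 10 µM final. Enzyme at 0.5 units per assay is preincubated 10 min at 37 °C in reaction buffer with compound in DMSO at 5 pM–500 µM final. Substrate reacts a further 10 min. AMC fluorescence is read at 360/460 nm. IC50 by nonlinear regression, mean ± SD of three assays.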

Another experiment concerns the target T3, Caspase-6 (Homo sapiens, UniProt P55212).
T3 sequence (P55212 whole entry): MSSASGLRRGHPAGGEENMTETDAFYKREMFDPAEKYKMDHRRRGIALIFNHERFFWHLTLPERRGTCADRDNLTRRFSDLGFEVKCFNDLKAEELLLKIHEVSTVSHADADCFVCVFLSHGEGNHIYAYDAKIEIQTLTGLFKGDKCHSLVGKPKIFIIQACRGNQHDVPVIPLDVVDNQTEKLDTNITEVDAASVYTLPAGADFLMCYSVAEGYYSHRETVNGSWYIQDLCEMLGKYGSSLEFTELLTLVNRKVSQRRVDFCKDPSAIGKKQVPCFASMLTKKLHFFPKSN
In words: Inhibition of human recombinant caspase 6 assessed as accumulation of cleaved fluorogenic 7-amino-4-methylcoumarin after 10 mins. In a few lines: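 Substrate Ac-VEID-AMC at 10 µM final, added after the enzyme (0.5 units per assay) has been preincubated 10 min at 37 °C with compound in DMSO at single doses of 5 pM–500 µM. Reaction runs 10 min, then AMC is read at ex 360, em 460 nm. IC50 by nonlinear regression; mean ± SD, n=3.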

Another experiment has as its target T4, Caspase-3 (Homo sapiens, UniProt P42574).
T4 sequence (P42574 whole entry): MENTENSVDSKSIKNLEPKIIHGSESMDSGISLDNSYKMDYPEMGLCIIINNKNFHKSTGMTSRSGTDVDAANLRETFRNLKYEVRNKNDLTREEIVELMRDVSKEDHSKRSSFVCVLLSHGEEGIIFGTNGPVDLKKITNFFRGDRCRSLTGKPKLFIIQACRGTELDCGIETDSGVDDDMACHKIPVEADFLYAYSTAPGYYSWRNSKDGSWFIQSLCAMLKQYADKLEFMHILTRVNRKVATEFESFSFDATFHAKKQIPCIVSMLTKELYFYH
In words: Inhibition of human recombinant caspase 3 assessed as accumulation of cleaved fluorogenic 7-amino-4-methylcoumarin after 10 mins. The essentials: as §1

pIC50: −log10 of the molar value. Bounds are passed on as bounds.

For the molecule `COC[C@@H]1CCCN1S(=O)(=O)c1ccc2c(c1)C(=O)C(=O)N2Cc1ccc(C(F)CO)cc1` (stereo partly drawn), the negative-log IC50 (pIC50) at Caspase-1 was less than 3.30; on Caspase-7, 8.12; on Caspase-6, less than 3.30; on Caspase-3, 7.10.
As to `C=Cc1ccc(CN2C(=O)C(=O)c3cc(S(=O)(=O)N4CCC[C@H]4COC)ccc32)cc1`, the pIC50 at Caspase-1 was less than 3.30; on Caspase-7, 8.14; at Caspase-6 it was less than 3.30; on Caspase-3, 8.03.
As to `CN1C(=O)C(=O)c2cc(S(=O)(=O)N3CCC[C@H]3COc3ccccc3)ccc21`, the pIC50 at Caspase-1 is less than 3.30; at Caspase-7, 6.52; on Caspase-6 it was less than 3.30; at Caspase-3, 8.62.
In the case of `O=C1Nc2ccc(S(=O)(=O)N3CCC[C@H]3COc3ccccc3)cc2C1=O`, the pIC50 at Caspase-1 and on Caspase-6 was less than 3.30 each time.
On to `C=CCCCCCCCCCN1C(=O)C(=O)c2cc(S(=O)(=O)N3CCC[C@H]3COC)ccc21`, for which the pIC50 is less than 3.30 on Caspase-1, 6.95 at Caspase-7, less than 3.30 on Caspase-6 and 7.13 at Caspase-3.
As for `COC[C@@H]1CCCN1S(=O)(=O)c1ccc2c(c1)C(=O)C(=O)N2CCC(O)CF` (stereo partly drawn), the negative-log IC50 (pIC50) was less than 3.30 at Caspase-1, 7.00 at Caspase-7, less than 3.30 on Caspase-6 and 8.44 at Caspase-3.
On to `COC[C@@H]1CCCN1S(=O)(=O)c1ccc2c(c1)C(=O)C(=O)N2Cc1ccc(OCC(O)CF)cc1` (stereo partly drawn), for which the pIC50 at Caspase-1 was less than 3.30; at Caspase-7 it was 8.30; at Caspase-6, less than 3.30; at Caspase-3, 6.84.
For `COC[C@@H]1CCCN1S(=O)(=O)c1ccc2c(c1)C(=O)C(=O)N2Cc1ccc(OCC2CO2)cc1` (stereo partly drawn), the pIC50 on Caspase-1 was less than 3.30; on Caspase-7 it was 8.62; at Caspase-6, less than 3.30; on Caspase-3, 7.38.
With `COC[C@@H]1CCCN1S(=O)(=O)c1ccc2c(c1)C(=O)C(=O)N2CCC1CO1` (stereo partly drawn), the negative-log IC50 (pIC50) at Caspase-1 is less than 3.30; on Caspase-7, 7.17; at Caspase-6 it was less than 3.30; at Caspase-3 it was 6.82.
With `COC[C@@H]1CCCN1S(=O)(=O)c1ccc2c(c1)C(=O)C(=O)N2Cc1ccc(C2CO2)cc1` (stereo partly drawn), the negative-log IC50 (pIC50) at Caspase-1 is less than 3.30; at Caspase-7, 8.72; on Caspase-6, less than 3.30; at Caspase-3, 8.18.
Consider `C=CCN1C(=O)C(=O)c2cc(S(=O)(=O)N3CCC[C@H]3COC)ccc21`, for which the pIC50 at Caspase-1 was less than 3.30; on Caspase-7, 7.62; on Caspase-6, less than 3.30; at Caspase-3 it was 7.60.
On to `COC[C@@H]1CCCN1S(=O)(=O)c1ccc2c(c1)C(=O)C(=O)N2Cc1ccc(C(F)CBr)cc1` (stereo partly drawn), for which the negative logarithm of the IC50 (pIC50) at Caspase-1 is less than 3.30; at Caspase-7 it was 7.80; on Caspase-6, less than 3.30; on Caspase-3 it was 7.37.
In the case of `COC[C@@H]1CCCN1S(=O)(=O)c1ccc2c(c1)C(=O)C(=O)N2`, the pIC50 on Caspase-1 and on Caspase-6 was less than 3.30 each time.
In the case of `COC[C@@H]1CCCN1S(=O)(=O)c1ccc2c(c1)C(=O)C(=O)N2CCCCCCCCCC1CO1` (stereo partly drawn), the pIC50 was less than 3.30 at Caspase-1, 7.21 at Caspase-7, less than 3.30 on Caspase-6 and 7.64 at Caspase-3.
As for `COC[C@@H]1CCCN1S(=O)(=O)c1ccc2c(c1)C(=O)C(=O)N2C[C@H](O)CO`, the pIC50 was less than 3.30 at Caspase-1, 7.37 at Caspase-7, less than 3.30 on Caspase-6 and 7.96 at Caspase-3.
Take `COC[C@@H]1CCCN1S(=O)(=O)c1ccc2c(c1)C(=O)C(=O)N2C[C@H](O)CF`: the negative-log IC50 (pIC50) on Caspase-1 was less than 3.30; on Caspase-7 it was 6.46; at Caspase-6, less than 3.30; on Caspase-3, 7.72.
Turning to `C=CCCN1C(=O)C(=O)c2cc(S(=O)(=O)N3CCC[C@H]3COC)ccc21`, the pIC50 was less than 3.30 at Caspase-1, 7.30 at Caspase-7, less than 3.30 at Caspase-6 and 7.51 at Caspase-3.
Turning to `COC[C@@H]1CCCN1S(=O)(=O)c1ccc2c(c1)C(=O)C(=O)N2C[C@H]1CO1`, the negative logarithm of the IC50 (pIC50) was 5.50 on Caspase-1, 8.05 at Caspase-7, less than 3.30 at Caspase-6 and 7.77 at Caspase-3.
The matching figures for `C=CCOc1ccc(CN2C(=O)C(=O)c3cc(S(=O)(=O)N4CCC[C@H]4COC)ccc32)cc1`: less than 3.30, 9.22, less than 3.30 and 8.00.
The matching figures for `COC[C@@H]1CCCN1S(=O)(=O)c1ccc2c(c1)C(=O)C(=O)N2CCC(O)CO` (stereo partly drawn): less than 3.30, 7.21, less than 3.30 and 6.56.
With `COC[C@@H]1CCCN1S(=O)(=O)c1ccc2c(c1)C(=O)C(=O)N2CC(F)(F)CBr`, the pIC50 at Caspase-7 was 5.78; on Caspase-3, 5.73.

(Values after ChEMBL document CHEMBL1136939, “Fluorinated isatin derivatives. Part 2. New N-substituted 5-pyrrolidinylsulfonyl isatins as potential tools for molecular imaging of caspases in apoptosis” (J Med Chem, 2009).)
